Active and inactive are the calls of the source. The rule behind the calls is not given here.
Tests used:
Cholinesterase [1] = molecular target: T1, Cholinesterase (Equus caballus, UniProt P81908); assay: Inhibition of equine serum butyrylcholinesterase using […] as substrate preincubated for 30 mins followed by substrate addition measured after 2.5 mins by Ellman's spectrophotometric method
How it was run: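 Ellman assay at 25 °C in phosphate buffer pH 8.0. Enzyme (AChE from human erythrocytes, BChE from equine or human serum; 2.5 units/mL stock with 2 mg/mL BSA) and DTNB (0.3 mM in assay) preincubated with compound from ethanol stocks (1 nM−1 mM in assay). Ethanol control, triplicates, IC50 from activity vs log concentration.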

Acetylcholinesterase [2] = molecular target: T2, Acetylcholinesterase (Homo sapiens, UniProt P22303); assay: Inhibition of human acetylcholinesterase using […] as substrate at 10 uM preincubated for 4.5 mins followed by substrate addition measured after 2.5 mins by Ellman's spectrophotometric method
Acetylcholinesterase [3] = molecular target: T2, Acetylcholinesterase; assay: Inhibition of human acetylcholinesterase using […] as substrate at 100 uM preincubated for 4.5 mins followed by substrate addition measured after 2.5 mins by Ellman's spectrophotometric method
Cholinesterase [4] = molecular target: T1, Cholinesterase; assay: Inhibition of equine serum butyrylcholinesterase using […] as substrate preincubated for 4.5 mins followed by substrate addition measured after 2.5 mins by Ellman's spectrophotometric method
How it was run: (§1)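 Ellman assay at 25 °C in phosphate buffer pH 8.0. Enzyme (AChE from human erythrocytes, BChE from equine or human serum; 2.5 units/mL stock with 2 mg/mL BSA) and DTNB (0.3 mM in assay) preincubated with compound from ethanol stocks (1 nM−1 mM in assay). Acetyl- or butyrylthiocholine added (452 μM in assay), absorbance at 412 nm after 2.5 min. Ethanol control, triplicates, IC50 from activity vs log concentration.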

Acetylcholinesterase [5] = molecular target: T2, Acetylcholinesterase; assay: Inhibition of human acetylcholinesterase using […] as substrate preincubated for 4.5 mins followed by substrate addition measured after 2.5 mins by Ellman's spectrophotometric method; how it was run: as §1
Acetylcholinesterase [6] = molecular target: T2, Acetylcholinesterase; assay: Inhibition of human acetylcholinesterase using […] as substrate at 500 uM preincubated for 4.5 mins followed by substrate addition measured after 2.5 mins by Ellman's spectrophotometric method
[7] = molecular target: Cholinesterase (Equus caballus) (UniProt P81908); assay: Pseudo-irreversible inhibition of equine serum butyrylcholinesterase assessed as apparent affinity between enzyme and inhibitor at equilibrium state using p-nitrophenyl butyrate as substrate preincubated for 5 to 40 mins followed by substrate addition by double reciprocal plot analysis
[8] = molecular target: Cholinesterase (Equus caballus) (UniProt P81908); assay: Pseudo-irreversible inhibition of equine serum butyrylcholinesterase assessed as carbamoylation rate of inhibitor from reversible enzyme inhibitor complex to carbamoylated enzyme using p-nitrophenyl butyrate as substrate preincubated for 5 to 40 mins followed by substrate addition by double reciprocal plot analysis
[9] = molecular target: Cholinesterase (Equus caballus) (UniProt P81908); assay: Pseudo-irreversible inhibition of equine serum butyrylcholinesterase assessed as ratio of carbamoylation rate of inhibitor to apparent affinity between enzyme and inhibitor at equilibrium state using p-nitrophenyl butyrate as substrate preincubated for 5 to 40 mins followed by substrate addition by double reciprocal plot analysis
[10] = Neurotoxicity against mouse HT22 cells assessed as cell viability at 1 and 5 uM after 24 hrs by MTT assay; format: toxicity, cell-based; settings: ht-22, 24 h
How it was run: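 HT-22 murine hippocampal cells grown in high-glucose DMEM plus 10% heat-inactivated FCS at 37 °C, 5% CO2. After 24 h culture in plates, treated 24 h with compound (DMSO ≤0.1% final) without glutamate. Viability read by MTT (3 h), SDS lysis buffer pH 4.1, absorbance at 560 nm, given as percent of untreated control.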

HT-22 [11] = assay: Neuroprotective activity against glutamate-induced oxycytotic cell death in mouse HT22 cells assessed as cell viability at 5 uM after 24 hrs by MTT assay; format: functional, cell-based
How it was run: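 Murine hippocampal HT-22 cells in high-glucose DMEM with 10% heat-inactivated FCS, 37 °C, 5% CO2. […] MTT (4 mg/mL in PBS, diluted 1:10 in medium) for 3 h, lysis in 10% SDS pH 4.1, absorbance 560 nm; viability as % of untreated cells.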

[12] = Antioxidant activity assessed as trolox equivalents of AAPH radical scavenging activity preincubated for 15 mins followed by AAPH addition measured every 60 secs for 90 mins by ORAC assay; format: physicochemical; settings: 1.5 h
How it was run: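 ORAC-FL: compound (1−5 μM) with fluorescein (300 nM final) in 75 mM phosphate buffer pH 7.4, 15 min at 37 °C, then AAPH (12 mM final). Fluorescence read every 60 s for 90 min (ex 485/em 535 nm). […] Samples in quadruplicate, ≥4 independent runs.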

HT-22 [13] = assay: Neuroprotective activity against glutamate-induced oxycytotic cell death in mouse HT22 cells assessed as cell viability at 5 to 25 uM after 24 hrs by MTT assay; format: functional, cell-based
How it was run: (§2)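 Murine hippocampal HT-22 cells in high-glucose DMEM with 10% heat-inactivated FCS, 37 °C, 5% CO2. […] MTT 3 h, SDS lysis, absorbance at 560 nm, viability as % of untreated cells.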

[14] = Neurotoxicity against mouse HT22 cells assessed as cell viability up to 10 uM after 24 hrs by MTT assay; format: toxicity, cell-based, HT-22; settings: read-out: Activity; how it was run: as §2

T2 sequence (P22303 whole entry): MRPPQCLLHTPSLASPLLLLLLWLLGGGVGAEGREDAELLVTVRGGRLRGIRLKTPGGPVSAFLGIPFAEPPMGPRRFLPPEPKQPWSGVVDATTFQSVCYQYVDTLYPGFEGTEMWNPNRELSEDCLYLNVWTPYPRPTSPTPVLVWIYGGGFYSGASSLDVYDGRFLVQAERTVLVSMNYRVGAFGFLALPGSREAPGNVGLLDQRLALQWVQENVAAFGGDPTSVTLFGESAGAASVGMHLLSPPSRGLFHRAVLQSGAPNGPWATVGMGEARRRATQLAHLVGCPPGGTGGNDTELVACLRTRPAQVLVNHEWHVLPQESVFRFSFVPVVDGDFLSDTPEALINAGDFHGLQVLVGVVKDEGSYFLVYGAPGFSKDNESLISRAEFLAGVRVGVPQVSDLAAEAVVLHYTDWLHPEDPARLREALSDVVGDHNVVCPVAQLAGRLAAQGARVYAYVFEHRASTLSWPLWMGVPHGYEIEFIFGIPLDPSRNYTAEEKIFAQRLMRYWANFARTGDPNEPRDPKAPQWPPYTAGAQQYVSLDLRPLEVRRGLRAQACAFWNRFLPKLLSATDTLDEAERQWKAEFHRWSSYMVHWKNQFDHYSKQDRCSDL
T1 sequence (P81908 whole entry): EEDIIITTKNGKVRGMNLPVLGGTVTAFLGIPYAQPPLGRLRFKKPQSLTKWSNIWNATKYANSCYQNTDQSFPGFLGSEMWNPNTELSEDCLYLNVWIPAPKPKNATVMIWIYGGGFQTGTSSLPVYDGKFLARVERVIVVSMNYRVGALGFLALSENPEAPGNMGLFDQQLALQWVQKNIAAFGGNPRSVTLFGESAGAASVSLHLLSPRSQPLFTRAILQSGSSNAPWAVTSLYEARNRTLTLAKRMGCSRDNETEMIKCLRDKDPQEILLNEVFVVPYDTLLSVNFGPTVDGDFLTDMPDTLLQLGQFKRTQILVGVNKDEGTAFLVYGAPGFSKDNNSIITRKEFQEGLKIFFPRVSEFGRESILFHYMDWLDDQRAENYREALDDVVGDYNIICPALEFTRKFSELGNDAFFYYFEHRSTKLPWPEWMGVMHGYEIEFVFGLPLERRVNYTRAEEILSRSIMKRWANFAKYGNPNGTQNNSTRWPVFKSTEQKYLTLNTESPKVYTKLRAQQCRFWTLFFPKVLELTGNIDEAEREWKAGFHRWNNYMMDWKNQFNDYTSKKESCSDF
Sequence of Cholinesterase (Equus caballus) (P81908 whole entry): as above

Row | SMILES | IC50 (Cholinesterase [1]) | inhibition (Acetylcholinesterase [3]) | IC50 (Cholinesterase [4]) | IC50 (Acetylcholinesterase [5]) | further results
1 | CCCCCCCNC(=O)Oc1ccc2c(c1)CN(C)C(c1ccc3ccccc3c1)N2C (stereo unspecified) | 0.374 µM |  |  |  | inhibition (Acetylcholinesterase [2]): 5%
2 | CCCCCCCNC(=O)Oc1ccc2c(c1)CN(C)C(c1ccncc1)N2C (stereo unspecified) | 0.723 µM | 16% |  |  | 
3 | CN1Cc2cc(O)ccc2N(C)C1c1ccncc1 (stereo unspecified) |  |  | 2.1 µM | 242 µM | 
4 | CCCCCCCNC(=O)Oc1ccc2c(c1)CN(C)C(c1ccccc1OC)N2C (stereo unspecified) | 0.238 µM |  |  |  | inhibition (Acetylcholinesterase [2]): 47%
5 | COc1cccc(C2N(C)Cc3cc(O)ccc3N2C)c1 (stereo unspecified) |  |  | 7.8 µM |  | inhibition (Acetylcholinesterase [6]): 61%
6 | CCCCCCCNC(=O)Oc1ccc2nc(-c3ccccc3)ncc2c1 | 1.8 µM | 22% |  |  | K [7]: 1060 nM; K [8]: 0.14 min⁻¹; Ratio [9]: 0.13 µM⁻¹ min⁻¹
7 | CCCCCCCNC(=O)Oc1ccc2c(c1)CN(C)C(c1c(Cl)cccc1Cl)N2C (stereo unspecified) | 0.531 µM |  |  |  | K [7]: 4120 nM; K [8]: 0.23 min⁻¹; Ratio [9]: 0.06 µM⁻¹ min⁻¹; inhibition (Acetylcholinesterase [2]): 33%
8 | CCCCCCCNC(=O)Oc1ccc2c(c1)CN(C)C(c1ccsc1)N2C (stereo unspecified) | 0.022 µM | 13% |  |  | 
9 | CN1Cc2cc(O)ccc2N(C)C1c1ccc(C(F)(F)F)cc1 (stereo unspecified) |  |  | 64.6 µM |  | 
10 | CN1Cc2cc(O)ccc2N(C)C1c1ccsc1 (stereo unspecified) |  |  | 194 µM |  | inhibition (Acetylcholinesterase [6]): 52%
11 | CN1Cc2cc(O)ccc2N(C)C1c1ccccc1 (stereo unspecified) |  |  | 39.9 µM | 327 µM | Activity [10]: Non-toxic; Activity (HT-22 [11]): Active; Activity [12]: 3 equiv
12 | CCCCCCCNC(=O)Oc1ccc2c(c1)CN(C)C(c1cccc(Cl)c1)N2C (stereo unspecified) | 0.096 µM | 39% |  |  | K [7]: 227 nM; K [8]: 0.16 min⁻¹; Ratio [9]: 0.7 µM⁻¹ min⁻¹
13 | CC(C)N1Cc2cc(O)ccc2N(C)C1c1ccccc1 (stereo unspecified) |  |  | 55.8 µM | 253 µM | 
14 | Cc1ccc(C2N(C)Cc3cc(O)ccc3N2C)cc1 (stereo unspecified) |  |  | 22.6 µM | 110 µM | 
15 | CCCCCCCNC(=O)Oc1ccc2c(c1)CN(C)C(c1cccc(C)c1)N2C (stereo unspecified) | 0.199 µM | 27% |  |  | 
16 | CN1Cc2cc(O)ccc2N(C)C1c1c(Cl)cccc1Cl (stereo unspecified) |  |  | 7.1 µM | 13.5 µM | 
17 | Cc1ccccc1C1N(C)Cc2cc(O)ccc2N1C (stereo unspecified) |  |  | 92.4 µM | 143 µM | 
18 | CCCCCCCNC(=O)Oc1ccc2c(c1)CN(C(C)C)C(c1ccccc1)N2C (stereo unspecified) | 0.021 µM | 33% |  |  | K [7]: 186 nM; K [8]: 0.16 min⁻¹; Ratio [9]: 0.86 µM⁻¹ min⁻¹
19 | CN1Cc2cc(O)ccc2N(C)C1c1cccc(Cl)c1 (stereo unspecified) |  |  | 2.1 µM | 242 µM | 
20 | CCCCCCCNC(=O)Oc1ccc2c(c1)CN(C)C(c1cccc(OC)c1)N2C (stereo unspecified) | 0.208 µM | 10% |  |  | K [7]: 622 nM; K [8]: 0.18 min⁻¹; Ratio [9]: 0.29 µM⁻¹ min⁻¹
21 | CCCCCCCNC(=O)Oc1ccc2c(c1)CN(C)C(c1ccc(Cl)cc1)N2C (stereo unspecified) | 0.115 µM | 24% |  |  | 

Row | SMILES | IC50 (Cholinesterase [1]) | inhibition (Acetylcholinesterase [3]) | IC50 (Cholinesterase [4]) | IC50 (Acetylcholinesterase [5]) | further results
22 | Cc1cccc(C2N(C)Cc3cc(O)ccc3N2C)c1 (stereo unspecified) |  |  | 17.4 µM | 437 µM | 
23 | CCCCCCCNC(=O)Oc1ccc2c(c1)CN(C)C(c1ccc(C)cc1)N2C (stereo unspecified) | 0.231 µM | 9% |  |  | 
24 | CCCCCCCNC(=O)Oc1ccc2c(c1)CN(C)C(c1ccoc1)N2C (stereo unspecified) | 0.083 µM | 12% |  |  | 
25 | CN1Cc2cc(O)ccc2N(C)C1c1cccc2ccccc12 (stereo unspecified) |  |  | 2.8 µM | 342 µM | 
26 | CN1Cc2cc(O)ccc2N(C)C1c1cccnc1 (stereo unspecified) |  |  | 70.7 µM |  | inhibition (Acetylcholinesterase [6]): 61%
27 | CN1Cc2cc(O)ccc2N(C)C1c1ccccc1Cl (stereo unspecified) |  |  | 56 µM |  | inhibition (Acetylcholinesterase [6]): 60%
28 | CN1Cc2cc(O)ccc2N(C)C1c1ccoc1 (stereo unspecified) |  |  | 196 µM | 342 µM | 
29 | COc1ccccc1C1N(C)Cc2cc(O)ccc2N1C (stereo unspecified) |  |  | 9.9 µM | 193 µM | 
30 | CN1Cc2cc(O)ccc2N(C)C1c1cccs1 (stereo unspecified) |  |  | 63.2 µM | 226 µM | Activity [10]: Non-toxic; Activity (HT-22 [11]): Active; Activity [12]: 3.4 equiv
31 | CN1Cc2cc(O)ccc2N(C)C1c1ccc(F)cc1 (stereo unspecified) |  |  | 58.9 µM | 143 µM | 
32 | CCCCCCCNC(=O)Oc1ccc2c(c1)CN(C)C(c1ccc(C(F)(F)F)cc1)N2C (stereo unspecified) | 2.7 µM | 59% |  |  | K [7]: 756 nM; K [8]: 0.05 min⁻¹; Ratio [9]: 0.07 µM⁻¹ min⁻¹
33 | CN1Cc2cc(O)ccc2N(C)C1c1ccc(Cl)cc1 (stereo unspecified) |  |  | 13.8 µM | 236 µM | 
34 | CCCCCCCNC(=O)Oc1ccc2c(c1)CN(C)C(c1ccccc1Cl)N2C (stereo unspecified) | 0.474 µM |  |  |  | inhibition (Acetylcholinesterase [2]): 48%
35 | CCCCCCCNC(=O)Oc1ccc2c(c1)CN(C)C(c1cccc3ccccc13)N2C (stereo unspecified) | 36.2 µM |  |  |  | K [7]: 15.6 nM; K [8]: 0.03 min⁻¹; Ratio [9]: 1.92 µM⁻¹ min⁻¹; inhibition (Acetylcholinesterase [2]): 8%
36 | CCCN1Cc2cc(O)ccc2N(C)C1c1ccccc1 (stereo unspecified) |  |  | 22.8 µM | 279 µM | 
37 | CCCCCCCNC(=O)Oc1ccc2c(c1)CN(C)C(c1ccc(OC)cc1)N2C (stereo unspecified) | 0.875 µM | 14% |  |  | K [7]: 1200 nM; Activity (HT-22 [13]): Active; K [8]: 0.24 min⁻¹; Ratio [9]: 0.2 µM⁻¹ min⁻¹; viability at 24 h [14]: > 80%; Activity [12]: 0.5 equiv
38 | Oc1ccc2nc(-c3ccccc3)ncc2c1 |  |  | 98.1 µM |  | inhibition (Acetylcholinesterase [6]): 20%
39 | CN1Cc2cc(O)ccc2N(C)C1c1cc[nH]c1 (stereo unspecified) |  |  | 15.3 µM | 116 µM | 
40 | CCCCCCCNC(=O)Oc1ccc2c(c1)CN(C)C(c1cccnc1)N2C (stereo unspecified) | 0.565 µM | 18% |  |  | 
41 | CCCCCCCNC(=O)Oc1ccc2c(c1)CN(C)C(c1ccccc1C)N2C (stereo unspecified) | 0.251 µM |  |  |  | inhibition (Acetylcholinesterase [2]): 18%
42 | CCCCCCCNC(=O)Oc1ccc2c(c1)CN(CCC)C(c1ccccc1)N2C (stereo unspecified) | 0.04 µM | 46% |  |  | 

— ChEMBL document CHEMBL3785077 (J Med Chem, 2016)
